Results of several laboratories.
Each line is one published result; the experiments were not run side by side. pIC50: −log10 of the molar value.
rep main protease: Replicase polyprotein 1ab, main protease (rep, Porcine epidemic diarrhea virus, UniProt P0C6Y4)
PTGS1: Prostaglandin G/H synthase 1 (PTGS1, Ovis aries, UniProt P05979)
rep papain-like protease: Replicase polyprotein 1ab, papain-like protease (rep, Porcine epidemic diarrhea virus, UniProt P0C6Y4)
IPMK: Inositol polyphosphate multikinase (IPMK, Homo sapiens, UniProt Q8NFU5)
MAP2K2: Dual specificity mitogen-activated protein kinase kinase 2 (MAP2K2, Homo sapiens, UniProt P36507)
ALDH3A1: Aldehyde dehydrogenase, dimeric NADP-preferring (ALDH3A1, Homo sapiens, UniProt P30838)

Compound	target	observed	mode	method	pIC50
COc1ccc(N2CCN(Cc3cn4c(-c5ccc(Br)cc5)nnc4s3)CC2)cc1	Aifm2 (Mus musculus, UniProt Q8BUE4, A354T/L360F)	enzyme activity	inhibitor	absorbance	~6.29
COc1cc(CNC(=O)c2ccccc2C)cc(Br)c1OC	rep main protease	enzyme activity	inhibitor	FRET	5.17
NS(=O)(=O)c1ccc(-n2nc(-c3nnc(CCl)o3)cc2-c2ccccc2)cc1	PTGS1	enzyme activity	inhibitor		5.17
CN(C)c1ccc(C(=O)NCc2cc(O)c(O)c(Br)c2)cc1	rep main protease	enzyme activity	inhibitor	FRET	5.12
NS(=O)(=O)c1ccc(-n2nc(C(=O)NN3C(=O)c4ccccc4C3=O)cc2-c2ccccc2)cc1	PTGS1	enzyme activity	inhibitor		5.17
O=C(NCc1cc(O)c(O)c(Br)c1)c1cccc(C(F)(F)F)c1	rep papain-like protease	enzyme activity	inhibitor	FRET	5.71
Cc1ccc(S(=O)(=O)NNc2ccc([N+](=O)[O-])cc2[N+](=O)[O-])cc1	PTGS1	enzyme activity	inhibitor		3.71
NS(=O)(=O)c1ccc(-n2nc(C(=O)NN3C(=O)CCC3=O)cc2-c2ccccc2)cc1	PTGS1	enzyme activity	inhibitor		5.12
COCCNc1nc(NCc2cccc(C(=O)Nc3ccc(OC)cc3)c2)nc2[nH]cnc12	IPMK	enzyme activity	inhibitor		4.20
C=CC(=O)N1CCC([C@@H]2CCNc3c(C(N)=O)c(-c4ccc(Oc5ccccc5)cc4)nn32)CC1	MAP2K2	enzyme activity	inhibitor		6.88
COCCNc1nc(NCc2cccc(-c3ccc(OC)cc3)c2)nc2[nH]cnc12	IPMK	enzyme activity	inhibitor		4.42
O=C1Nc2ccc(I)cc2/C1=C/c1cc(Br)c(O)c(Br)c1	Mitogen-activated protein kinase kinase kinase 20 (MAP3K20, Homo sapiens, UniProt Q9NYL2)	enzyme activity	inhibitor		5.95
NS(=O)(=O)c1ccc(-n2nc(C(=O)NN=Cc3ccc(O)cc3)cc2-c2ccccc2)cc1	PTGS1	enzyme activity	inhibitor		5.42
CC(=O)Oc1cccc(C(=O)NCc2cc(O)c(O)c(Br)c2)c1C	rep papain-like protease	enzyme activity	inhibitor	FRET	5.56
COc1cc(C=NNC(=O)c2cc(-c3ccccc3)n(-c3ccc(S(N)(=O)=O)cc3)n2)cc(OC)c1OC	PTGS1	enzyme activity	inhibitor		5.14
COc1nc2ccc(Br)cc2cc1[C@@H](c1ccccc1)[C@@](O)(CCN(C)C)c1cccc2ccccc12	ALDH3A1	enzyme activity	inhibitor	fluorescence	> 5.00
CCC(C(=O)NCc1cc(O)c(O)c(Br)c1)c1ccccc1 (stereo not shown)	rep papain-like protease	enzyme activity	inhibitor	FRET	4.97
OC[C@H]1O[C@@H](Oc2ccc(O)c3cccc(O)c23)[C@H](O)[C@@H](O)[C@@H]1O	ALDH3A1	enzyme activity	inhibitor	fluorescence	> 5.00
NC(N)=S	Urease (Canavalia ensiformis, UniProt P07374)	enzyme activity	inhibitor		4.62
O=C(NCc1cc(O)c(O)c(Br)c1)c1nccs1	rep papain-like protease	enzyme activity	inhibitor	FRET	5.39
C=C1CC/C=C(\C)CC[C@@H]2[C@@H]1CC2(C)C	Transient receptor potential cation channel subfamily V member 1, non-phosphorylated (TRPV1, Homo sapiens, UniProt Q8NER1)	ion current		patch clamp	6.23
N=C(N)c1ccc2nc(-c3cc(CC(=O)N[C@@H](CC(=O)O)C(=O)O)cc(-c4cc(S(N)(=O)=O)ccc4O)c3O)[nH]c2c1	Coagulation factor VII (F7, Homo sapiens, UniProt P08709)	enzyme activity	inhibitor		7.46
CN1CCC(CNc2ccc3ncc(-c4cccc(OC(F)(F)F)c4)n3n2)CC1	D(1A) dopamine receptor (DRD1, Homo sapiens, UniProt P21728)	cAMP	antagonist		5.18
COc1ccc(C(=O)NCc2cc(O)c(O)c(Br)c2)cc1	rep papain-like protease	enzyme activity	inhibitor	FRET	5.61
CC#CC(=O)N[C@H]1CCCN(c2c(F)cc(C(N)=O)c3[nH]c(C)c(C)c23)C1	MAP2K2	enzyme activity	inhibitor		< 5.30
O=C(NCc1cc(O)c(O)c(Br)c1)c1ccccc1	rep papain-like protease	enzyme activity	inhibitor	FRET	4.90
NS(=O)(=O)c1ccc(-n2nc(C(=O)NN=Cc3ccccc3O)cc2-c2ccccc2)cc1	PTGS1	enzyme activity	inhibitor		5.41
O=C(Nc1ccc(-c2ccccc2)cc1)c1cnn(-c2ccc([N+](=O)[O-])cc2)c1C(F)(F)F	PTGS1	enzyme activity	inhibitor		5.23
